FID counter: compounds displacing fluorescent DNA intercalator, primary screen, artefact control for HCV NS3 helicase inhibitor project, biochemical, FID fluorescence | AID 1845, 2009 | hit rate 0.17% among 290,000 | inhibition, % at 7.9 µM | DNA fluorescent intercalator displacement; in the data active = inhibition above about 37%;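 also: 0% = vehicle and 100% = reference compound; higher means more ethidium bromide displaced from hairpin DNA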
RBBP9 inh: human RBBP9 inhibitors, primary screen, biochemical, fluorescence polarization, FP-Rh probe, HTS; recombinant RBBP9; hit rate 0.2% among 220,000; inhibition, % at 7.94 µM; Serine hydrolase RBBP9 (Homo sapiens), O75884;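 active = inhibition above the campaign mean of all tested compounds plus 3 SD, cut at about 14% in these data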;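 also: plate controls were DMSO wells with RBBP9 for no effect and wells lacking RBBP9 protein for full effect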
Target sequence (O75884 whole entry, looked up): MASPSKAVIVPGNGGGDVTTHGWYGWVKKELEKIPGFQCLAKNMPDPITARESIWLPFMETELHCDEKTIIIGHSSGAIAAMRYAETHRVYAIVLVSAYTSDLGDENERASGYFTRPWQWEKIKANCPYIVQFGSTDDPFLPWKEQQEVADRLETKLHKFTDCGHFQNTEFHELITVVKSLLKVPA
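system = RBBP9 protein | input = RBBP9 at 2.5 µM in dispensed solution, before mixing | measured by = fluorescence polarization (mP), excitation 525 nm, emission 598 nm | incubation = enzyme-compound preincubation 30 min, then probe labeling 45 min, 25 °C | buffer or medium = Tris-NaCl-Pluronic buffer, pH 8.0 | compound = single dose 7.94 µM | also added = FP-Rh probe, 375 nM dispensing solution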
Rad51 HR inh: human RAD51 strand exchange inhibitors, primary screen, biochemical, fluorescence; DNA repair protein RAD51 homolog 1 (Homo sapiens), Q06609; hRad51 DNA strand exchange, fluorescence dequenching; inhibition, % at 10 µM; hit rate 0.085% among 200,000; AID 1385, 2008;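 active = inhibition above 40% at the single screening dose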;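 also: 0% = DMSO control wells and 100% = blanks with heterologous ssDNA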
Target sequence (Q06609 whole entry, looked up): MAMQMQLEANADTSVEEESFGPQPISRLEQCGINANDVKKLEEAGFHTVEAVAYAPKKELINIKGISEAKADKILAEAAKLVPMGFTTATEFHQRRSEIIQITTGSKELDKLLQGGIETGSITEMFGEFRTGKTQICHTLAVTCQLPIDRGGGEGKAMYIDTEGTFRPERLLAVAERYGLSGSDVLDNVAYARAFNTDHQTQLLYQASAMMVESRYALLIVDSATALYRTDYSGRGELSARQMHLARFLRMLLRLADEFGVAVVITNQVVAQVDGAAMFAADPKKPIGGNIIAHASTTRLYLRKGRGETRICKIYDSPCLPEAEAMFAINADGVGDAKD
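Material: Human Rad51 nucleoprotein filaments preassembled on unlabelled ssDNA | Also added: Labelled 47-mer dsDNA for strand exchange | Dosing: Single dose, 10 µM final compound | Schedule: 30-min compound preincubation and 15-min exchange, both room temperature | Technique: Fluorescence dequenching at 485/520 nm | Measure: Percent inhibition relative to plate controls and blanks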
Wee1 stabilizer: Wee1 degradation inhibitors, primary screen, cell-based, HeLa, Wee1K328M-luciferase, luminescence. HeLa Luc-Wee1K328M stability; 100% = proteasome inhibitor MG132 effect. reporter increase, % at 5 µM. AID 1321, 2008. hit rate 1.2% among 220,000. Wee1-like protein kinase (Homo sapiens), P30291;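 active = activation above the mean of all tested compounds plus 3 SD, set per screening run, cut at about 8.8% in these data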;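 also: cells exposed to compound for 20 h before luminescence read; 0% = DMSO alone and 100% = MG132 at 30 µM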
Wee1 degr conf: Wee1 degradation inhibitors, confirmation, cell-based, HeLa, Wee1K328M-luciferase, luminescence, triplicate | activation, % at 5 µM | AID 1410, 2008 | hit rate 4% among 1,100 | HeLa Luc-Wee1K328M degradation; vehicle 0%, proteasome-blocked wells 100% | shares compounds with Wee1 stabilizer; in the data active = activation above about 8.9%
Numbers without * were called inactive; x = not tested or not shown. An excerpt weighted towards active compounds, which were near 1.2% of everything screened.

SMILES	FID counter	RBBP9 inh	Rad51 HR inh	Wee1 stabilizer	Wee1 degr conf
Nc1[nH]c(N=NC(=O)c2ccc(Cl)cc2)c2ccccc12	3	-8	7	-1	x
O=C(CCc1nc2ccccc2c(=O)[nH]1)Nc1ccc(N2CCCCC2)cc1	-12	-5	-8	11*	0
CN(C)CC(C)(C)CNC(=O)c1cc(=O)c2ccccc2o1	1	-4	20	0	x
Cc1ccc(NC(=O)CN2CCN(C(=O)c3ccco3)CC2)cc1	-10	x	x	x	x
Cc1ccccc1NC(=O)CSc1n[nH]c(-c2ccccn2)n1	-24	x	x	x	x
COc1cc2c(cc1NS(=O)(=O)N1CCCCC1)oc1ccccc12	-5	4	8	-1	x
C=CCc1cccc2cc(C(=O)NC3CCCCC3)c(=O)oc12	-14	2	3	17*	-1
O=C(NN=C1CCCCC1)c1ccccc1OCc1ccc(F)cc1	-14	-2	1	2	x
COc1ccc(NC(=O)COC(=O)Cc2ccccc2[N+](=O)[O-])cc1OC	-2	-14	-7	31*	1
COCCNC(=O)C(c1ccc(F)cc1)N(C(=O)CCC(=O)Nc1ccccn1)c1ccc(C)cc1 (configuration not stated)	-41	x	x	x	x
COc1cc(C(=O)Nc2nc3ccccc3[nH]2)ccc1OC(F)F	-14	-12	x	12*	6
Cc1cccn2c(=O)c(/C=C(\C#N)C(=O)NC3CCS(=O)(=O)C3)c(N3CCC(C)CC3)nc12 (configuration not stated)	1	-6	x	2	x
C/C(Cn1cnc([N+](=O)[O-])n1)=N\NC(=O)c1ccc(O)cc1O	9	-7	-5	-1	x
CCC(O)(CC)C(=O)N=Nc1c(O)[nH]c2ccccc12	3	-7	-24	11*	2
CC(=O)c1cccc(NC(=O)C(C)N2CCc3ccccc3C2)c1 (configuration not stated)	-12	-2	2	-2	x
O=C(CN(Cc1ccccc1)C(=O)CCC(=O)Nc1ccccn1)NCc1ccco1	-35	6	7	12*	-1
Cc1ccc(OCCSc2nc(N)cc(N)n2)cc1	-2	-1	-2	11*	0
CCOC(=O)C1CCN(C(=O)c2ccccc2NC(=O)C2=C(C)OCCS2)CC1	-19	x	x	x	x
Cc1ccc(CN2CCN(Cc3cccn3-c3nccs3)CC2CCO)cc1 (configuration not stated)	15	-5	3	13*	-1
Cc1cc(NS(=O)(=O)c2c(C)c(C)cc(C)c2C)no1	-16	x	x	x	x
c1ccc2nc(-c3ccc4c(c3)OCO4)ccc2c1	-6	1	-6	10*	3
Cc1ccc(C(=O)CSc2nc3ccccc3c(=O)[nH]2)cc1	-10	2	1	21*	1
O=C(Nc1nnc(-c2ccncc2)o1)c1ccccc1	-3	-1	3	22*	2
CCC(C)[C@H](NC(=O)OC(C)(C)C)C(=O)N/N=C/c1cccc2nccnc12 (some centres not stated)	-12	-14	-4	-1	x
N#Cc1ccc(OCC(O)CN2CCC(C(O)(c3ccccc3)c3ccccc3)CC2)cc1 (configuration not stated)	18	x	x	x	x
SMILES	FID counter	RBBP9 inh	Rad51 HR inh	Wee1 stabilizer	Wee1 degr conf
Cn1cccc1Cc1nnc(SCC(=O)N2CCOCC2)n1-c1ccc(F)cc1	-28	-3	-7	-2	x
CCCCNS(=O)(=O)c1ccc(NC(=O)Cc2ccccc2[N+](=O)[O-])cc1	4	-1	-45	14*	1
Cc1ccnc(N2C3CCC2CC(O)(c2ccccc2)C3)n1 (configuration not stated)	0	-11	14	12*	0
CCN(CC)CCN(C(=O)c1ccc(CN2CCCCC2)o1)C(C(=O)NC1CCCCC1)c1ccc(F)cc1 (configuration not stated)	10	-6	-2	11*	-2
Cc1ccc(-n2nc3c(c2NC(=O)c2ccc4c(c2)OCO4)CS(=O)(=O)C3)c(C)c1	-26	x	x	x	x
Cc1c(Cl)cccc1NC(=O)CCCn1nc([N+](=O)[O-])cc1C	-3	0	0	15*	-3
Cc1ccc2nc3c(cc(C(=O)NCCCn4ccnc4)n3C)c(=O)n2c1	3	-4	-2	23*	2
Clc1ccc(/C=C\c2nccc3c2[nH]c2ccccc23)cc1	11	-10	-2	12*	1
COc1ccc(C2CC(C(F)(F)F)n3ncc(C(=O)Nc4cccc(O)c4)c3N2)cc1OC (configuration not stated)	-10	-6	-4	13*	-3
O=c1cc(/C=C/c2ccccc2)oc2ccccc12	-14	-6	-12	12*	5
CCOc1ccc(-c2ccc(SCc3ccccn3)nn2)cc1	-14	2	0	-1	x
COc1ccc(S(=O)(=O)c2ccc(OC)cc2)cc1	-5	-2	-8	0	x
COC(=O)c1ccccc1NC(=O)c1c(O)c2c([nH]c1=O)CCCC2	-10	-9	-4	-2	x
CCS(=O)(=O)c1ccc(C(=O)NC2CC2)c(Cl)c1Cl	-1	-6	2	11*	2
Cc1cccc2c(CC(=O)Nc3ccccc3)noc12	-4	-3	x	13*	5
O=C(NC1CC1)c1ccc(F)cc1Cl	-23	-4	0	-2	x
COc1ccc(CCC(=O)Nc2sccc2C#N)cc1	-7	-11	-11	12*	0
CC(C)(C)C(=O)c1cnc(Nc2ccccc2Cl)s1	-16	-6	-13	16*	4
O=C(NCc1cccs1)C1CCC(CNS(=O)(=O)c2ccccc2)CC1 (configuration not stated)	-24	-1	10	12*	1
COc1ccc(NC(=O)c2noc3c2CCC3)cc1	-6	-1	-9	1	x
COCCOc1cnn(-c2cc(Oc3ccc(C)cc3)ncn2)c(=O)c1Cl	-16	-8	-2	12*	4
COc1ccccc1CC(=O)Nc1ccc(-c2noc(COc3cccc(C)c3C)n2)cc1	-3	-11	-4	11*	6
CCOC(=O)c1cn[nH]c1NC(=S)Nc1ccc(OC)cc1	-3	10	5	12*	-6
N#Cc1nc(COc2ccc(Cl)cc2)oc1N1CCN(Cc2ccccc2)CC1	-16	-7	6	1	x
O=C(NN=C1CCCC1)c1ccc(Br)cc1	-9	x	x	x	x
Cc1cc(OC(=O)c2ccccc2Br)c([N+](=O)[O-])c(=O)[nH]1	-2	x	x	x	x
CN(C)c1ccc(C(CNS(=O)(=O)c2ccc(F)c(F)c2)c2c[nH]c3ccccc23)cc1 (configuration not stated)	0	-5	-2	11*	0

Assay outcomes from PubChem.
